Screening data: PubChem, several laboratories
PABP1 MLLE inh = inhibitors of microRNA-mediated deadenylation, human PABP1 MLLE binding | AID 588489 | inhibition, % at 20 µM | actives 0.36% (n = 360,000) | GST-MLLE / FITC-PAM2 fluorescence polarization; in the data active means inhibition above about 35%, passing the limit was not always enough;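 further: plate controls were DMSO wells with GST-MLLE for no effect and wells lacking GST-MLLE protein for full effect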
core dimer inh = blocks dimerization of HCV core protein | TR-FRET GST/Flag-core106 dimerization, 1536-well | inhibition, % at 5 µM | actives 0.33% (n = 300,000) | AID 1899;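 active means inhibition above the mean of all tested compounds plus 3 SD, set per screening campaign, cut at about 45% in these data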
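Assay system: Tagged HCV core106 pair (GST and Flag) | Buffer or medium: KF-containing HEPES buffer, pH 7.45, DTT, CHAPS, BSA | Also added: Eu donor and XL665 acceptor anti-tag antibodies | Dosing: One concentration, 5 µM, in 0.5% DMSO | Timing: 4 h at 22.5 °C | Technique: TR-FRET 671 and 617 nm emission | Repeats: Singlicate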
PABP polyA inh = PABP-poly(A) binding inhibition. P11940. PABP-poly(A) RNA binding, fluorescence polarization. calls only at 35 µM. actives 1% (n = 290,000);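 further: calls also rest on retests at 20 µM and on dose response follow-up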
eIF4E-4G inh = inhibitors of eIF4E and eIF4G interaction in translation initiation; TR-FRET eIF4E-eIF4GI(517-606) binding, 2 h; inhibition, % at 21.7 µM; actives 0.37% (n = 220,000);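 active means inhibition above about 30%, limit read from the data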;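 further: 0% = full FRET control wells and 100% = background wells lacking eIF4GI fragment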
eIF4H FP inh = inhibitors of RNA binding by human eIF4H | actives 0.94% (n = 290,000) | Q15056 | inhibition, % at 35 µM | eIF4H fluorescence polarization binding assay | AID 2012;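 further: calls also rest on retests at 20 µM and on dose response follow-up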
UBC9 SUMO inh = inhibitors of human SUMOylation (UBC9); P63279; HTRF SUMOylation assay, SAE1/SAE2 + UBC9, in vitro; inhibition, % at 35 µM; actives 0.36% (n = 290,000); AID 2006; in the data active means inhibition above about 50%, passing the limit was not always enough; inconclusive means no clear call, values can overlap the other calls
Target sequence (P63279 whole entry, looked up): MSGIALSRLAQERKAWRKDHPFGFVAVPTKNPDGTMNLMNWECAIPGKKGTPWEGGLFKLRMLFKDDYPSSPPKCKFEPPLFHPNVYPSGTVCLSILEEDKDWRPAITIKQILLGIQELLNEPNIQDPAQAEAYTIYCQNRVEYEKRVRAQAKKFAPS
* hit, by the source's call; i = inactive; ? = inconclusive; · = no result shown; + = active, no number; [ ] = remark or other dose. In the library only some 1.8% were active in any assay of this set; here they are far more common. Unless noted, how the calls were made is not given here.

SMILES	PABP1 MLLE inh	core dimer inh	PABP polyA inh	eIF4E-4G inh	eIF4H FP inh	UBC9 SUMO inh
Cc1sccc1C1C(C#N)=C(N)SC(N)=C1C#N	·	59.5*	i	-17.2	121.0	4.1
NC(=O)c1ccc(N2CCC(C(N)=O)CC2)c([N+](=O)[O-])c1	3.8	0.1	+	-6.6	93.3*	14.6
O=c1cc(CSc2n[nH]c(-c3ccncc3)n2)nc2sccn12	-3.0	52.7*	i	16.5	62.8*	5.6
CCOc1ccc(NC(=O)COC(=O)c2ccc3c(c2)OCCO3)cc1	-7.4	·	·	·	·	·
Cc1cccnc1NC(=O)c1ccc(COc2ccccc2)o1	-5.5	-10.7	i	·	-4.6	1.6
CCC[C@@H]1Cc2ccccc2N1C(C)=O	5.0	·	·	·	·	·
CC(/C=C/c1ccco1)=N\NC(=O)CNc1cccc(C)c1	0.5	9.1	+	1.4	95.1*	2.9
Fc1ccc(NC(=S)N2CCCC(c3ccccc3)=N2)cc1	-90.3	1.8	+	-3.0	54.3*	3.1
Cc1ccc(C(=O)NCCCNCCCN(C)C)cn1	-2.3	-2.5	+	-15.6	67.6*	-3.3
CCOc1ccc(C(=O)COC(=O)CNC(=O)C2CCCCC2)cc1	-3.5	·	·	·	·	·
O=C(NCc1ccco1)c1cc2ccc(O)cc2oc1=O	-7.2	5.3	+	·	?	38.5
COc1ccc(CCNC(=O)C(=O)N2CCCC2)cc1OC	9.1	-2.3	i	3.4	-5.7	12.3
CC(C)(C)CC(=O)Nc1ccc(-c2nnc3n2CCCCC3)cc1	3.5	2.4	+	·	77.6*	-8.5
COc1ccc(NS(=O)(=O)c2cccc(C(=O)NNC(=O)c3ccccc3O)c2)cc1	7.5	-0.7	·	·	·	·
O=C1C=CC(=Nc2ccc3c(c2)Cc2cc(F)ccc2-3)O1	25.9	·	·	·	·	·
COc1ccc(CN2CCC(C)(Oc3ccc(C(C)=O)cc3)C2)c2ccccc12 (stereo not drawn)	4.7	·	·	·	·	·
CCc1ccc(OCC(=O)NC(NC(=S)Nc2ccccc2OC)C(Cl)(Cl)Cl)cc1 (stereo not drawn)	23.1	11.0	+	1.2	77.5*	11.8
Cc1ccc(-c2cc(-c3ccco3)c(C#N)c(=O)[nH]2)cc1	-79.0	14.5	?	14.5	?	61.5*
CCOc1ccccc1NC(=O)CCS(=O)(=O)c1ccc(OC)cc1	4.3	6.4	?	3.4	8.0	12.3
Cc1ccc(C2C(C#N)=C(N)Oc3c2oc(CO)cc3=O)o1 (stereo not drawn)	3.6	-1.4	i	-6.2	45.3*	16.3
COC(=O)c1ccccc1NC(=O)CSc1nc(N)cc(=O)[nH]1	19.0	9.0	i	6.9	90.1*	-4.2
CCOc1ccc(C2=Nn3c(CC)nnc3SC2)cc1	6.6	·	·	·	·	·
CC1CN(c2ccccc2)NC1=O (stereo not drawn)	6.8	-5.2	i	-0.7	-8.1	-18.0
CC1(C)Cc2c(sc3[nH]c(=S)n(Cc4ccco4)c(=O)c23)CO1	9.2	0.7	i	-2.3	30.7	23.0
COC(=O)CCCC1=CC2=C(c3ccccc3)C(=O)C(C)(OC(=O)C3CCCC3)C(=O)C2=CN1Cc1ccco1 (stereo not drawn)	36.5	13.6	+	-0.1	60.0	20.3
SMILES	PABP1 MLLE inh	core dimer inh	PABP polyA inh	eIF4E-4G inh	eIF4H FP inh	UBC9 SUMO inh
Cc1cc[n+](-c2[nH]c(=O)sc2/C=N/N=C(\[O-])c2ccccc2)cc1	39.5*	-1.0	+	6.0	72.8	-17.5
N=c1c2cn[nH]c2nc(SCC(=O)c2ccc(Br)cc2)n1-c1ccc(Br)cc1	-27.0	9.8	i	-1.1	-9.7	54.2*
O=C(NCCc1ccccc1)c1ccc2nc(-c3ccco3)c(-c3ccco3)nc2c1	16.1	65.2*	+	18.3	88.5*	88.0
COC(=O)C(C)Sc1nnc(Cc2cc(=O)[nH]c(=O)[nH]2)n1-c1ccc(Cl)cc1 (stereo not drawn)	24.4	-3.8	i	4.3	79.4	18.3
CC(O)Cn1ccccc1=N (stereo not drawn)	0.9	-2.6	+	·	82.6*	-13.0
CCOc1ccccc1CNS(=O)(=O)c1cnc[nH]1	2.6	2.5	i	·	3.1	-2.2
CC(=O)c1ccc(S(=O)(=O)N2Cc3ccccc3CC2C(=O)O)cc1 (stereo not drawn)	1.1	-3.1	+	0.8	98.6*	18.8
NC(=O)CC(NC(=O)c1ccc(Br)cc1)c1ccc(NCCc2ccc(F)cc2)c([N+](=O)[O-])c1 (stereo not drawn)	-37.7	7.1	i	-1.8	-0.8	39.5
CC1=C(C)CC(C(=O)NC2CCCC2)C(C(=O)O)C1 (stereo not drawn)	-14.5	·	i	·	-7.9	9.0
CN(CC1CCCN(CCc2cccc(C(F)(F)F)c2)C1)C(=O)c1cc2ccccc2o1 (stereo not drawn)	1.9	·	i	·	-5.2	-13.5
CCc1n[nH]c(=S)n1/N=C/c1cc(Br)c(OC)cc1OC	-32.8	-2.4	i	-8.8	4.7	-3.0
CCn1c2ccccc2c2cc(NC(=O)COC(=O)c3ccc(NC(=O)CC#N)cc3)ccc21	-12.5	73.5*	·	·	·	·
O=C(COc1ccc([N+](=O)[O-])cc1)NNC(=O)Nc1ccccc1F	-7.2	-7.8	i	·	4.5	13.8
CCN1C/C(=C/c2ccc(N3CCOCC3)cc2)C(=O)/C(=C/c2ccc(N3CCOCC3)cc2)C1	-152.0	5.7	i	1.1	?	-6.9
CCN(CC(=O)Nc1c(F)cccc1F)C(=O)CCNC(=O)c1ccc([N+](=O)[O-])cc1	10.7	-4.5	·	·	·	·
Cc1noc(C)c1-c1ccc(C(=O)NCCc2ccccc2)c2occc12	2.3	·	·	·	·	·
O=C(O)c1cnn2c(C(F)(F)F)cc(-c3ccco3)nc12	6.0	-2.8	+	5.9	78.0*	35.4
O=C1c2ccc3c4c(ccc(c24)C(=O)N1CCCCO)C(=O)N(CCCCO)C3=O	63.7*	·	i	7.2	?	17.8
CCCCn1c(NS(=O)(=O)c2ccc(C)cc2)c(S(=O)(=O)c2ccccc2)c2nc3ccccc3nc21	-6.2	9.8	i	10.0	0.1	100.5*
COc1ccc(CN2C(=O)Cc3c2nc(N)c2c(N)nc(N4CCCCC4)c(C#N)c32)cc1	·	56.5*	i	-1.0	?	29.8
CC1CCCCN1C(=O)Cn1cc(/C=C2/C(=O)Nc3ccccc32)c2ccccc21 (stereo not drawn)	·	·	i	-11.6	-1.6	-37.0
CCc1cc(=O)oc2cc(C)c(CN3CCCC3)c(O)c12	-18.7	85.6*	+	10.6	76.8*	30.2
CCCCC[C@H](O)/C=C/[C@@H]1[C@@H](C/C=C\CCCC(=O)OC)[C@@H](O)C[C@H]1O	-4.1	-2.4	i	88.2*	-18.0	·
O=c1cc(-c2ccccc2)[nH]c2ccccc12	-1.1	-5.0	i	48.5*[fluorescence artefact?]	-2.9	6.7
Cc1c(NC(=O)c2cc(C(C)C)on2)c(=O)n(-c2ccccc2)n1C	-0.4	-9.2	i	-5.6	-2.1	16.7
